Measured values as given in paper PMC8341669 (RSC Chemical Biology, 2021).

Assay: CD spectrum / MD helical content of the peptide in the free state
Assay type: physicochemical
Conditions: CD in H2O at 200 μM and MD simulations
In short: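 Peptide dissolved in HPLC-grade water at 200 μM and CD spectra recorded on a spectropolarimeter. Free peptide in solution MD: steepest-descent minimisation, 1 ns NVT (300 K, V-rescale) and 1 ns NPT (1 bar, Parrinello–Rahman) equilibration with heavy-atom restraints stepped off, then four 200 ns NPT production runs per peptide; PME electrostatics, 10 Å van der Waals cut-off, LINCS constraints.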

RIRREEYLKAIQ [Linear]
α-helical content in the free state: lower α-helical content
